Legend:
[1] = Metabolic stability in rat liver microsomes assessed as compound metabolized at 5 uM measured after 15 mins; assay type: ADME; conditions: read-out: Drug metabolism
How it was run: (§1)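 Human or rat liver microsomes incubated with compound at 5 μM for 15 min; read-out is % of parent metabolized; means of at least two experiments.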

[2] = Lipophilicity, log P of the compound; assay type: physicochemical; conditions: octanol/water
[3] = Apparent permeability across apical to basolateral side over basolateral to apical side in pig LLC-PK1 cells at 1 uM measured after 120 mins; assay type: ADME, cell-based, Sus scrofa
[4] = Clearance in Sprague-Dawley rat at […], iv or 10 mg/kg, po; assay type: ADME, organism-based; conditions: in vivo
[5] = Ratio of drug level in brain to plasma of Swiss mouse at 10 mg/kg, sc measured after 1 hr; assay type: ADME, organism-based; conditions: brain and plasma, read-out: BPR
How it was run: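 Swiss mice, single 10 mg/kg s.c. dose in 20% HP-β-CD + HCl solution at pH 4; brain/plasma ratio taken 1 h post-dose.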

[6] = Half life in Beagle dog at 1 mg/kg, iv or 5 mg/kg, po; assay type: ADME, organism-based, Canis lupus familiaris; conditions: in vivo
How it was run: (§2)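 Male Beagle dogs, 1 mg/kg i.v. and 5 mg/kg p.o., vehicle 20% HP-β-CD + HCl solution at pH 4; values are individual animals (two dogs) or mean of three animals ± SD.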

[7] = Tmax in Beagle dog at 1 mg/kg, iv or 5 mg/kg, po; assay type: ADME, organism-based, Canis lupus familiaris; conditions: in vivo
How it was run: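 Male Beagle dogs given 5 mg/kg orally and 1 mg/kg intravenously, formulated in 20% HP-β-CD + HCl solution at pH 4. Tmax reported as mean ± SD of three animals.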

[8] = AUC (0 to infinity) in Beagle dog at 1 mg/kg, iv or 5 mg/kg, po; assay type: ADME, organism-based, Canis lupus familiaris; conditions: in vivo; how it was run: as §2
[9] = Cmax in Beagle dog at 1 mg/kg, iv or 5 mg/kg, po; assay type: ADME, organism-based, Canis lupus familiaris; conditions: in vivo; how it was run: as §2
[10] = Oral bioavailability in Beagle dog at 5 mg/kg; assay type: ADME, organism-based, Canis lupus familiaris; conditions: in vivo; how it was run: as §2
[11] = Metabolic stability in human liver microsomes assessed as compound metabolized at 5 uM measured after 15 mins; assay type: ADME; conditions: read-out: Drug metabolism; how it was run: as §1
[12] = Dissociation constant, pKa of the compound; assay type: physicochemical
[13] = Elimination half life in Sprague-Dawley rat at […], iv or 10 mg/kg, po; assay type: ADME, organism-based; conditions: in vivo, read-out: beta t1/2 (converted)
[14] = Tmax in Sprague-Dawley rat at […], iv or 10 mg/kg, po; assay type: ADME, organism-based; conditions: in vivo
[15] = AUC (0 to infinity) in Sprague-Dawley rat at […], iv or 10 mg/kg, po; assay type: ADME, organism-based; conditions: in vivo
[16] = Cmax in Sprague-Dawley rat at […], iv or 10 mg/kg, po; assay type: ADME, organism-based; conditions: in vivo
[17] = Oral bioavailability in Sprague-Dawley rat at 10 mg/kg; assay type: ADME, organism-based; conditions: in vivo
[18] = Clearance in Beagle dog at 1 mg/kg, iv or 5 mg/kg, po; assay type: ADME, organism-based, Canis lupus familiaris; conditions: in vivo; how it was run: as §2

Row | metabolised at […], 5 µM [1] | metabolised at […], 5 µM [11] | SMILES | further results
1 | 25% |  | FC(F)(F)c1c(N2CCC(c3ccccc3)CC2)ccn2c(CC3CC3)nnc12 | logP [2]: 4.4; Papp at 2 h, 1 µM [3]: 12 ×10⁻⁶ cm/s; clearance [4]: 31 to 37 mL/min/kg; Kp at 1 h [5]: 1.4; half-life [6]: 66 to 108 min; Tmax [7]: 30 min; AUC(0-inf) [8]: 531 to 957 ng·h/mL; Cmax [9]: 218 to 472 ng/mL; bioavailability [10]: 18 to 33%
2 | 84% | 81% | Fc1ccc([C@H]2CC[C@@H](NCc3ccn4c(CC5CC5)nnc4c3C(F)(F)F)CC2)c(F)c1 | 
3 | 99% | 97% | CC1(c2ccccc2)CCCN(Cc2ccn3c(CC4CC4)nnc3c2C(F)(F)F)C1 (centres undefined) | 
4 | 75% | 5% | Fc1cccc(F)c1C1CCN(Cc2ccn3c(CC4CC4)nnc3c2C(F)(F)F)CC1 | 
5 | 85% | 8% | Fc1ccccc1C1CCN(Cc2ccn3c(CC4CC4)nnc3c2C(F)(F)F)CC1 | 
6 | 78% | 24% | FC(F)(F)c1c(CN2CCC(F)(c3ccccc3)CC2)ccn2c(CC3CC3)nnc12 | 
7 | 29% | 7% | Fc1ccc(N2CCN(Cc3ccn4c(CC5CC5)nnc4c3C(F)(F)F)CC2)c(F)c1 | logP [2]: 4.2; pKa [12]: 5; Papp at 2 h, 1 µM [3]: 22 ×10⁻⁶ cm/s; clearance [4]: 16 mL/min/kg; half-life [13]: 180 min; Tmax [14]: 300 min; AUC(0-inf) [15]: 11300 ng·h/mL; Cmax [16]: 980 ng/mL; bioavailability [17]: 100%; Kp at 1 h [5]: 2.1; clearance [18]: 4 to 6 mL/min/kg; half-life [6]: 420 to 540 min; Tmax [7]: 30 min; AUC(0-inf) [8]: 3960 to 9860 ng·h/mL; Cmax [9]: 459 to 1400 ng/mL; bioavailability [10]: 18 to 44%
8 | 98% | 69% | COC1(c2ccccc2)CCN(Cc2ccn3c(CC4CC4)nnc3c2C(F)(F)F)CC1 | 
9 | 96% | 67% | Fc1ccc(COC2CCN(Cc3ccn4c(CC5CC5)nnc4c3C(F)(F)F)CC2)c(F)c1 | 
10 | 98% | 51% | FC(F)(F)c1c(CN2CCCC(c3ccccc3)C2)ccn2c(CC3CC3)nnc12 (centres undefined) | 
11 | 9% | 6% | Fc1ccc(C2CCN(Cc3ccn4c(CC5CC5)nnc4c3C(F)(F)F)CC2)c(F)c1 | 
12 | 34% | 33% | Fc1ccc([C@H]2CC[C@H](NCc3ccn4c(CC5CC5)nnc4c3C(F)(F)F)CC2)c(F)c1 | 
13 | 90% | 13% | FC(F)(F)c1c(CN2CCC(c3ccccc3Cl)CC2)ccn2c(CC3CC3)nnc12 | 
14 | 98% | 35% | FC(F)(F)c1c(CN2CCC(c3ccccc3)(C(F)(F)F)CC2)ccn2c(CC3CC3)nnc12 | 
15 | 9% | 1% | FC(F)(F)c1c(CN2CCN(c3ccc(Cl)cc3Cl)CC2)ccn2c(CC3CC3)nnc12 | 
16 | 57% | 25% | Fc1ccc(OC2CCN(Cc3ccn4c(CC5CC5)nnc4c3C(F)(F)F)CC2)c(F)c1 | 
17 | 99% | 55% | Fc1cccc(F)c1N1CCN(Cc2ccn3c(CC4CC4)nnc3c2C(F)(F)F)CC1 | 
18 | 99% | 91% | Fc1ccc(N2CCCN(Cc3ccn4c(CC5CC5)nnc4c3C(F)(F)F)CC2)c(F)c1 | 
19 | 53% | 23% | CCCCn1ccc(N2CCC(c3ccccc3)CC2)c(Cl)c1=O [JNJ-40411813] | logP [2]: 4.6; pKa [12]: < 2; Tmax [14]: 30 min; Kp at 1 h [5]: 1; Tmax [7]: 30 min; Cmax [9]: 373 ng/mL; bioavailability [10]: 20%
